Bioassay records (PubChem)
Shown are actives, neighbours in structure and some others; about 4.6% of the full set was active somewhere.
HDAC3 inhib: blocks human histone deacetylase 3; O15379; inhibition, % at 8.3 µM; hit rate 0.15% among 320,000; recombinant HDAC3, fluorogenic peptide/trypsin coupled, fluorescence; in the data active means inhibition above about 26%, passing the limit was not always enough; inconclusive means no clear call, values can overlap the other calls
UCH37 inh: inhibitors of human deubiquitinating enzyme UCH37. inhibition, % (test concentration not listed). purified proteasome/UCH37, Ub-AMC cleavage fluorescence. AID 588478. hit rate 0.33% among 330,000;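 active means mean inhibition over replicate wells above about 20%, limit read from the data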
Target sequence (Q9Y5K5 whole entry, looked up): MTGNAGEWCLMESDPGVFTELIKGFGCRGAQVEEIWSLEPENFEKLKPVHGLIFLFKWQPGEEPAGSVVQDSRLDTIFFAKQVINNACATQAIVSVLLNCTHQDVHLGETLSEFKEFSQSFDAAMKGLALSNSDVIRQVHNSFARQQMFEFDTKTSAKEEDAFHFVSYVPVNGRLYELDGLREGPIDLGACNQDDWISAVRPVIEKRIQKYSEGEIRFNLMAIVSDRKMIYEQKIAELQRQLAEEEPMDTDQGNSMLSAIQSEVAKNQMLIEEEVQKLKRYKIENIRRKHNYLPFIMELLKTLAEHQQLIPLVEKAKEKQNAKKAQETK
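Assay system: Proteasome-bound UCH37. Buffer or medium: pH 7.4 Tris-HCl (50 mM) with ovalbumin, ATP-MgCl2, DTT. Incubation: 30 min preincubation with enzyme, 25 min cleavage at room temperature. Measured by: fluorescence, ex 355 nm, em 460 nm. Read-out basis: percent inhibition. Control set: wells without proteasome as full block, compound-free enzyme plus substrate as uninhibited.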
ALR inh: inhibitors of human sulfhydryl oxidase ALR. purified ALR, DTT oxidation, H2O2 HRP-luminol luminescence. inhibition, % (concentration not given with the values). hit rate 3.8% among 290,000. P55789;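 active means mean replicate inhibition above about 79%, with every replicate also reaching it, limit read from the data; inconclusive means only one of the two criteria met; inactive means mean below limit and not every replicate reaching it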
PfM18AAP inh: blocks P. falciparum M18 aspartyl aminopeptidase; recombinant PfM18AAP, H-Glu-NHMec fluorogenic cleavage; inhibition, % at 7.35 µM; hit rate 1.2% among 290,000; AID 1822;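 active means inhibition above the campaign mean inhibition over all tested compounds plus 3 SD, cut at about 28% in these data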
FAS TE block: inhibitors of human fatty acid synthase thioesterase domain. P49327. recombinant FAS-TE, OMFH fluorogenic substrate, fluorescence endpoint. inhibition, % at 15 µM. hit rate 0.67% among 360,000;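 active means compounds whose normalised, plate-corrected inhibition of enzyme fluorescence in the single-dose primary screen is 50% or more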
Rtt109 Vps75: C. albicans Rtt109 histone acetyltransferase inhibition. inhibition, % at 34.9 µM. hit rate 0.16% among 330,000. purified Rtt109/Vps75, ThioGlo CoA-SH fluorescence, 4 h. Q5AAJ8;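 active means inhibition of at least 50% in every replicate; inconclusive means best replicate reaches 50% inhibition but some replicates fall short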
Target sequence (Q5AAJ8 whole entry, looked up): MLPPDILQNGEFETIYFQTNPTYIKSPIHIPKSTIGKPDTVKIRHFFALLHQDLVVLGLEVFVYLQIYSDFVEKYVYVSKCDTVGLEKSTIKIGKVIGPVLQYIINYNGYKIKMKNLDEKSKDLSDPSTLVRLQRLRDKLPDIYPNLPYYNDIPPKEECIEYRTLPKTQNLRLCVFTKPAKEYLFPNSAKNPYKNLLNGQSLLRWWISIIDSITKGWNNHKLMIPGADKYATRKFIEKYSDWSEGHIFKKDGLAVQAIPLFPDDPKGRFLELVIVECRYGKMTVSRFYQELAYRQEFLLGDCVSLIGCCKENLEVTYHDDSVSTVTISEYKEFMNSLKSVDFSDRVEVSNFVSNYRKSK
FAS-TE inh conf: FAS thioesterase (human) inhibition, confirmation. shares compounds with FAS TE block. recombinant FAS-TE, OMFH fluorogenic substrate, fluorescence. inhibition, % at 15 µM. hit rate 45% among 2,300. AID 624325;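 active means compounds inhibiting the enzyme by at least 50% at 15 µM in any one of the replicates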
A number is an active result; i = inactive; ? = inconclusive; nt = no result shown.

SMILES	HDAC3 inhib	UCH37 inh	ALR inh	PfM18AAP inh	FAS TE block	Rtt109 Vps75	FAS-TE inh conf
Cn1cc(C(=O)NN=CC2=C(N3CCOCC3)/C(=C\c3ccccc3)CC2)ccc1=O	nt	i	nt	nt	nt	nt	nt
O=C(NN=Cc1ccncc1)c1ccc(NS(=O)(=O)c2cccs2)cc1	nt	i	nt	nt	nt	nt	nt
COc1cc2nc3n(c(=O)c2cc1OC)-c1cc2ccccc2cc1C(=O)NC3Cc1ccccc1 (stereo unspecified)	nt	nt	nt	nt	53	nt	i
Cc1ccc(C)c(C(=O)COC(=O)c2cc([N+](=O)[O-])ccc2NCCO)c1	i	i	i	i	62.3	i	i
CCOc1ccccc1C=NNc1nc2ccccc2o1	nt	i	nt	nt	nt	nt	nt
CCCC(C)C(=O)Nc1cc([N+](=O)[O-])ccc1Cl (stereo unspecified)	i	i	i	i	52	nt	64
COc1ccc2cc3cc(C(=O)N4CCCC(C)C4)oc3nc2c1 (stereo unspecified)	i	i	i	i	71	i	71
O=C(O)c1ccc(N=Cc2c(O)ccc3oc4c(c23)CCCC4)cc1	i	nt	i	i	i	i	nt
Cc1cc2c(=O)oc(-c3ccccc3Br)nc2s1	nt	i	nt	i	59.1	i	65.0
O=C(NCc1cn(-c2ccccc2)nc1-c1ccccc1)c1cccc([N+](=O)[O-])c1	i	i	i	i	51	i	i
Cc1cc(C(=O)NN=Cc2c(C)nn(-c3ccccc3)c2C)n[nH]1	nt	i	nt	nt	nt	nt	nt
O=C(CN1CCN(c2ccccc2)CC1)Nc1cccc([N+](=O)[O-])c1	i	i	i	i	51	i	50
CC(Cc1ccccc1)=NNC(=O)c1cccnc1	nt	i	nt	nt	nt	nt	nt
Cc1ccc(S(=O)(=O)N(C)C)cc1NC(=S)NC(C)CCCC(C)C (stereo unspecified)	nt	i	nt	i	58	i	53
O=C1NC(Cc2ccccc2)c2nc3ccccc3c(=O)n2-c2cc3ccccc3cc21 (stereo unspecified)	nt	nt	nt	nt	70	nt	i
CC(=NNC(=O)CSc1nc2nc(C)cc(C)n2n1)c1ccccc1	nt	i	nt	nt	nt	nt	nt
Cc1ccc(CNC(=O)c2ccc(N3CCC4(CC3)CC(c3ccccc3)=NO4)c(NC(=O)c3ccco3)c2)cc1	i	i	i	i	64	i	i
C/C(=C/CCC(C)[C@H]1CC[C@@]2(C)C3=C(CC[C@]12C)[C@@]1(C)CCC(=O)C(C)(C)[C@@H]1CC3)C(=O)O (stereo partly specified)	i	nt	i	i	74	i	i
Cc1cc2ncn(/N=C/c3ccc(-c4ccccc4)o3)c2cc1C	i	nt	i	i	50	i	i
Cc1cccn2cc(-c3ccccc3)nc12	i	i	nt	i	i	i	nt
Oc1sc(C=Nc2ccc(F)cc2)c2ccccc12	i	i	i	i	i	i	nt
Cc1n[nH]c(=S)n1N=Cc1ccccc1	nt	i	nt	nt	nt	nt	nt
CC[C@@H]1C(c2ccc(F)cc2)=NN(c2ccccc2)[C@H]1C(=O)N1CCOC1=O	nt	i	nt	nt	i	i	nt
Cc1ccc([N+](=O)[O-])cc1NC(=O)CCc1ccccc1	i	i	i	i	50	i	52
O=C(CNc1cc(S(=O)(=O)N2CCCC2)ccc1OCC(F)(F)F)Nc1cccc(C(F)(F)F)c1	i	i	i	i	64	i	i
SMILES	HDAC3 inhib	UCH37 inh	ALR inh	PfM18AAP inh	FAS TE block	Rtt109 Vps75	FAS-TE inh conf
CCN(CC)C(=O)C1CCCN(c2ccc([N+](=O)[O-])cc2C=NNC(=O)c2ccc([N+](=O)[O-])cc2)C1 (stereo unspecified)	nt	i	nt	nt	nt	nt	nt
Cc1c(C(=O)NCc2ccc3c(c2)OCCO3)sc(=O)n1Cc1ccc2c(c1)OCO2	nt	nt	nt	nt	i	nt	nt
O=C(NN=Cc1ccc(N2CCCCC2)o1)c1ccccc1[N+](=O)[O-]	nt	i	nt	nt	nt	nt	nt
CCn1c(CSc2nc3ccccc3s2)nnc1SCC(=O)c1ccc(Cl)cc1	i	i	i	i	i	i	nt
CCn1c(SCC(=O)c2cc(C)n(C)c2C)nnc1-c1ccccc1	i	i	i	i	i	i	nt
O=C1C(=Cc2cn(-c3ccccc3)nc2-c2ccc(OCc3ccccc3)cc2)SC(=S)N1CCS(=O)(=O)O	nt	nt	nt	nt	71	nt	i
COc1ccc([C@H]2CC(=O)C=C(c3ccc(C)c([N+](=O)[O-])c3)C2)cc1	i	i	i	nt	76.4	i	80.7
Oc1ccccc1C=Nn1c2ccccc2c2ccccc21	nt	i	nt	nt	nt	nt	nt
O=C1NC(Cc2ccccc2)c2nc3cc(F)c(F)cc3c(=O)n2-c2cc3ccccc3cc21 (stereo unspecified)	nt	nt	nt	nt	86	nt	i
O=C(COC(=O)c1cc([N+](=O)[O-])ccc1NCCO)Nc1cccc(S(=O)(=O)N2CCCC2)c1	i	i	i	nt	70.4	i	69.3
Cc1ccsc1C=NNc1ccc(C(=O)O)cc1	nt	i	nt	nt	nt	nt	nt
O=C(O)c1ccc(NCc2cccs2)cc1	i	i	i	i	i	i	nt
CCOC(=O)c1sc(N=Cc2c(O)ccc3ccccc23)cc1C	nt	i	nt	nt	nt	nt	nt
CC(C)CCNC(=O)C1CC(c2cccc([N+](=O)[O-])c2)=NO1 (stereo unspecified)	i	i	i	i	53	i	59
CCN(N=Cc1cccs1)c1cc(=O)n(C)c(=O)[nH]1	nt	i	nt	nt	nt	nt	nt
COc1cc(C=NN2CCN(C3c4ccccc4-c4ccccc43)CC2)cc(OC)c1OC	nt	i	nt	nt	nt	nt	nt
COc1ccc(-c2csc(N3C(=O)C4C5c6ccccc6C(c6ccccc65)C4C3=O)n2)cc1 (stereo unspecified)	i	i	i	i	63	i	i
Cc1ccccc1CS(=O)(=O)c1nnc([C@H](CC(C)C)NC(=O)OC(C)(C)C)o1	38	i	i	i	52	i	55
COc1ccc(-c2nc(CN3CCC(C(=O)NC4CCCC4)CC3)c(C)o2)cc1OC	i	i	i	i	i	i	nt
O=C(Cc1cc(=O)[nH][nH]1)NN=C/C=C/c1ccccc1	nt	i	nt	nt	nt	nt	nt
